≈ marks a conversion by molar mass, not a printed value. Calls of active or inactive are those of the source. The calls are words filed in the database; no cut-off is given here.
How the values were obtained:
[1] = system: Mucor hiemalis; experiment: Antifungal activity against Mucor hiemalis DSM 2656 by serial dilution method; format: functional
How it was run: (§1)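 Fungi were tested by serial dilution in MYG medium (1.0% phytone peptone, 1.0% glucose, 50 mM HEPES, pH 7.0). The top well held 67 μg/mL final, from a 1 mg/mL stock. Methanol served as negative control. The MIC was recorded.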

[2] = system: Candida albicans; experiment: Antifungal activity against Candida albicans DSM 1665 by serial dilution method; format: functional; how it was run: as §1
[3] = system: L929; experiment: Cytotoxicity against mouse L929 cells measured after 5 days by MTT assay; format: cell-based
[4] = system: KB 3-1; experiment: Cytotoxicity against human KB3-1 cells measured after 5 days by MTT assay; format: functional, cell-based
[5] = system: MCF7; experiment: Cytotoxicity against human MCF7 cells measured after 5 days by MTT assay; format: functional, cell-based; conditions: MCF7, 120 h
[6] = system: PC-3; experiment: Cytotoxicity against human PC3 cells measured after 5 days by MTT assay; format: functional, cell-based; conditions: PC-3, 120 h
[7] = system: A549; experiment: Cytotoxicity against human A549 cells measured after 5 days by MTT assay; format: functional, cell-based; conditions: A549, 120 h
[8] = system: SK-OV-3; experiment: Cytotoxicity against human SKOV3 cells measured after 5 days by MTT assay; format: functional, cell-based; conditions: SK-OV-3, 120 h
[9] = system: Staphylococcus aureus; experiment: Antibacterial activity against Staphylococcus aureus Newman by serial dilution method; format: functional
[10] = system: Escherichia coli; experiment: Antibacterial activity against Escherichia coli DSM1116 by serial dilution method; format: functional
[11] = system: Bacillus subtilis; experiment: Antibacterial activity against Bacillus subtilis DSM10 by serial dilution method; format: functional
[12] = system: Hepatitis C virus; experiment: Antiviral activity against HCV JC1 infected in human Huh7.5 cells assessed as reduction in viral infection treated for 4 hrs followed by compound washout and measured after 3 days by luciferase reporter gene assay; format: functional, organism-based; conditions: Hepacivirus hominis
How it was run: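 Huh-7.5 cells were electroporated with the Luc-Jc1 reporter virus in the presence of compound. After 4 h the inoculum was removed, and the monolayers were washed three times with PBS and given fresh compound-free medium. Cells were lysed at 3 days for luciferase read-out. Runs were in duplicate, reported as mean and standard deviation.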

[13] = system: Candida albicans; experiment: Antifungal activity against amphotericin B-resistant Candida albicans; format: functional
How it was run: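 Broth serial dilution MIC in 96-well plates using MYG medium for fungi (1.0% phytone peptone, 1.0% glucose, 50 mM HEPES, pH 7.0). Compounds were added as 20 µL aliquots of a 1 mg/mL stock, giving 67 μg/mL final in the first well. Methanol served as negative control.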

[14] = system: Trypanosoma brucei; experiment: Antimicrobial activity against Trypanosoma brucei; format: functional
[15] = Mus musculus, L929, 120 h, read-out: IC50
[16] = Homo sapiens, KB 3-1, 120 h, read-out: IC50

Compound | MIC [1] | MIC [2] | IC50 [4, 16] [µM] | IC50 [6] [µM] | IC50 [7] [µM] | IC50 [8] [µM] | MIC [9] | MIC [10] | MIC [11] | Activity [12] | further results
NYSTATIN | 4.16 µg/mL | 8.8 µg/mL |  |  |  |  |  |  |  |  | 
C/C(=C\c1csc(C)n1)[C@@H]1C[C@@H]2O[C@]2(C)CCC[C@H](C)[C@H](O)[C@@H](C)C(=O)C(C)(C)[C@@H](O)CC(=O)O1 [PATUPILONE] |  |  | 5.3e-05 | 0.0022 | 0.004 | 0.00024 |  |  |  |  | IC50 [3, 15]: 0.00075 µM; IC50 [5]: 7.4e-05 µM
CC1=C/[C@H](O)[C@H](O)\C=C/C=C/C=C/C=C\C=C/[C@H](C)CNC(=O)\C=C/C=C/1 | inactive | inactive |  |  |  |  | inactive | inactive | inactive | inactive | 
CN(C)[C@@H]1C(O)=C(C(N)=O)C(=O)[C@@]2(O)C(O)=C3C(=O)c4c(O)cccc4[C@@](C)(O)[C@H]3[C@H](O)[C@@H]12 [OXYTETRACYCLINE] |  |  |  |  |  |  | 0.05 µg/mL (≈ 0.109 µM) | 1.66 µg/mL (≈ 3.61 µM) | 2.08 µg/mL (≈ 4.52 µM) |  | 
CC1=C\C=C\C=C\C=C/C=C\[C@H](C)CNC(=O)/C(C)=C/C=C/C=C/C=C\C=C/[C@H](C)CNC(=O)\C(C)=C\1 | inactive | inactive | 5.4 | 5 | 32.1 | 10 | 16.7 µg/mL (≈ 33.5 µM) | inactive | inactive | Active | IC50 [3, 15]: 42.2 µM; IC50 [5]: 18.1 µM
CC1=C/[C@H](O)[C@H](O)\C=C/C=C/C=C/C=C\C=C/[C@H](C)CNC(=O)/C=C/C=C/1 |  |  |  |  |  |  |  |  |  |  | IC50 ([3]; l929): Non-Toxic; IC50 ([4]; kb 3-1): Not Active
CC1=C\C=C\C=C\C(C)CNC(=O)/C=C(O)/C=C/C(C)=C/C=C/C(O)C(O)C(O)C(=O)/C=C\C=C\1 (stereo unspecified) |  |  |  |  |  |  |  |  |  |  | MIC [13]: 4 µg/mL (≈ 8.31 µM)
CC1=C\C=C\C[C@H](C)NC(=O)/C=C/C=C/C=C/[C@H](C)[C@@H](O)[C@H](O)[C@@H](O)C[C@@H](O)/C=C\C=C\C(C)=C\1 |  |  |  |  |  |  |  |  |  |  | MIC [14]: 0.8 µM (≈ 0.387 µg/mL)
C\C1=C/C=C/C=C/C=C\C=C/[C@H](C)CNC(=O)/C(C)=C/C=C/C=C/C=C\C=C/[C@H](C)CNC1=O | 66.7 µg/mL (≈ 145 µM) | 66.7 µg/mL (≈ 145 µM) | 6.8 | 6.3 | 16.3 | 14.2 | 66.7 µg/mL (≈ 145 µM) | inactive | inactive | Active | IC50 [3, 15]: 32.8 µM; IC50 [5]: 16.4 µM
C/C1=C/C=C/C(C)=C/C=C/C=C\C=C/[C@H](C)CNC(=O)/C(C)=C/C=C/C(C)=C/C=C/C=C\C=C/[C@H](C)CNC1=O | inactive | inactive |  |  |  |  |  | inactive | inactive | Active | 
CC1=C\C=C\C=C/C=C\[C@H](C)CNC(=O)/C(C)=C/C=C/C(C)=C/C=C/C=C\C=C/[C@H](C)CNC(=O)\C(C)=C\C=C\1 |  |  | 2.4 | 2.1 | 6.5 | 5.5 | 66.7 µg/mL (≈ 124 µM) |  |  |  | IC50 ([3]; l929): Non-Toxic
